High-throughput results as filed in PubChem BioAssay.
The sample as a whole holds a higher share of hits than the screen did.
Dynein transport: inhibitors of GR-EGFP nuclear translocation, primary screen, dynein cargo transport inhibitor project, imaging, high-content, 3617.4 mouse cells; AID 1381, 2008; 0.47% of 220,000 active; z-score, hits read low; test concentration mostly 20 µM; stimulated with dexamethasone, 1 µM; stronger effect = lower value;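 active means plate z-score of nuclear minus cytoplasmic receptor signal below a set negative limit, without overly bright fluorescence or cell loss, cut at about -3.5 in these data, passing the limit was not always enough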;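 further: z-score of nuclear minus cytoplasmic ring GR-EGFP intensity difference per well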
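Buffer or medium: tet-free medium with charcoal-stripped serum / Also added: dexamethasone agonist, 1.0 µM final, for 30 min / Timing: induction 48 h, compound 1 h, agonist 30 min / Measured by: high-content fluorescence imaging after fixation / Read-out: nuclear-to-cytoplasmic GR-EGFP distribution per well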
CHOP UPR activ: activators of apoptotic CHOP UPR arm, primary screen, cell-based, CHO-CHOP luciferase reporter, luminescence, uHTS | UPR activation; percent of tunicamycin response over DMSO baseline | activation, % at 10 µM | 0.34% of 330,000 active | AID 449763, 2010;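 active means at 10 µM dose, activation of 40% or more, normalized to positive control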;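 further: 100% = tunicamycin at 10 µg/mL and 0% = DMSO alone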
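assay system = CHO CHOP reporter cells | amount = 500 CHO-CHOP cells per well | buffer or medium = F12 with 10% FBS | incubation = 16-18 h cell attachment, then 6 h compound exposure, 37 °C | detection = luminescence read with Steady-Glo | read-out = percent activation relative to tunicamycin control | controls = tunicamycin high control, DMSO low control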
CHOP inhibitor: inhibitors of CHOP promoter induction, primary screen, cell-based, unfolded protein response, luciferase reporter; CHO-K1 CHOP-promoter luciferase, tunicamycin-induced, 15-18 h; inhibition, % at 10 µM; 3.8% of 220,000 active;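 active means compounds that reduced the stress-induced luciferase reporter signal by more than about 70% of percent inhibition, limit read from the data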;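 further: 0% = tunicamycin plus vehicle and 100% = wells without tunicamycin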
XBP1 UPR activ: activators of adaptive XBP1 UPR arm, primary screen, cell-based, CHO-XBP1 luciferase reporter, luminescence, uHTS. AID 463104, 2010. 0.33% of 330,000 active. activation, % at 20 µM. IRE1-XBP1 UPR activation; percent of tunicamycin response, DMSO as zero;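 active means versus positive control, 20 µM dose yields 30% or more activation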;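 further: 100% = tunicamycin at 10 µg/mL and 0% = DMSO only wells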
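Material: CHO cell line with stable XBP1 luciferase reporter; schedule: 16-18 h cell attachment at 37 °C, then 6 h compound exposure; signal: glow luminescence from Steady-Glo reagent; medium: serum-containing F12 medium, 10% FBS; benchmarks: tunicamycin 10 µg/mL and vehicle-only wells; read-out: percent activation relative to tunicamycin reference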
pCIP destab: p/CIP-EGFP fusion destabilizers, primary screen, fluorescence, F442A cells. 0.01% of 290,000 active. 16 h. decrease of EGFP signal, % at 10 µM;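 active means EGFP signal decrease of at least 30% at 10 µM or well 3 SD below plate mean, unless failing retest; inactive means the rest, including hits failing retest or dose response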
B2AR ag: beta2AR agonists driving receptor internalization, primary screen, cell-based, FAP fluorogen, flow cytometry; response, % (test concentration not listed); 0.43% of 340,000 active; Beta-2 adrenergic receptor (Homo sapiens), P07550; Am2.2-beta2AR cells;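 active means response above a set limit, near 3 SD of response in nonfluorescent compounds, cut at about 42% in these data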
Dynein inh conf: dynein cargo transport inhibitors, GR-EGFP translocation, confirmation, imaging, high-content imaging, GR-EGFP cells; calls only at 20 µM; 3617.4 GR-EGFP nuclear translocation imaging, dexamethasone-induced; shares compounds with Dynein transport; 69% of 1,000 active;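 active means inhibition of receptor movement into the nucleus at or above a set limit in both runs, with normal cell brightness and cell count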;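 further: dexamethasone at 1 µM final in well for 30 min; nuclear minus cytoplasmic GR-EGFP mean intensity difference in channel 2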
CHOP confirm: retest of CHOP induction inhibitors, confirmation, cell-based; 45% of 2,100 active; CHO-CHOP promoter luciferase reporter, tunicamycin-induced, luminescence; shares compounds with CHOP inhibitor; inhibition, % at 10 µM; AID 504437, 2011;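 active means mean of three repeat readings of reporter signal inhibition above a set limit, cut at about 70% in these data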;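 further: 0% = tunicamycin plus vehicle and 100% = wells lacking tunicamycin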
UPR CHOP confirm: activators of apoptotic CHOP UPR arm, confirmation, cell-based, CHO-CHOP luciferase reporter, single concentration. shares compounds with CHOP UPR activ. CHO-CHOP cells, CHOP-luciferase reporter luminescence; percent of tunicamycin response, DMSO as zero. activation, % at 10 µM. 64% of 1,000 active. AID 463112, 2010; in the data active means activation above about 33%;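 further: 0% = DMSO wells and 100% = tunicamycin 10 µg/mL wells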
B2AR ag CP1: beta2AR agonists via receptor internalization, confirmation, cell-based, FAP fluorogen, flow cytometry, single point, cherry pick 1 | AID 540358, 2011 | percent response (surface receptor), % at 10 µM | shares compounds with B2AR ag | Am2.2-beta2AR cells, FAP surface receptor; stronger effect = lower value | 25% of 1,100 active;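 active means surface receptor percent response at or below 58%, roughly 3 SD from nonfluorescent compounds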
FAP fluor counter: fluorescence artifact in beta-2AR agonist FAP counterscreen. shares compounds with B2AR ag. Am2.2 cells, FAP fluorogen flow cytometry; stronger effect = lower value. calls only at 10 µM. 1,100 tested, under 10 active. AID 588765;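 active means percent response below a set limit in fluorescence channel 1 and below 50% in channel 8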
Active calls of the source: *; i = inactive; u = inconclusive; x = no result given; + = active, no number.

SMILES	Dynein transport	CHOP UPR activ	CHOP inhibitor	XBP1 UPR activ	pCIP destab	B2AR ag	CHOP confirm	others
Cc1ccc(C(=O)c2c(C)oc3c2C(=O)C(=O)c2ccccc2-3)cc1	-1.8	64*	115*	-7	-11	47*	50	UPR CHOP confirm=0
COc1ccc(NC(=O)Cn2nnc(-c3ccc(CN4CCOCC4)cc3)n2)c(OC)c1	2.1	1	27	-1	5	6	x	B2AR ag CP1=106;FAP fluor counter=i
CCN1CCN(Cc2c(O)ccc3c2O/C(=C\C=C\c2ccccc2)C3=O)CC1	-4.9*	154*	-53	-2	15	3	x	Dynein inh conf=+;UPR CHOP confirm=1
c1csc(-c2noc(CN3CCc4sccc4C3)n2)c1	-1.7	1	42	0	-6	-3	x
O=C(CSc1nnnn1-c1ccc(Cl)cc1)NC(=O)Nc1ccc2c(c1)OCCO2	-0.64	4	100*	2	-2	-2	51
O=C(COC(=O)c1ccccc1C(=O)c1ccc(Cl)c([N+](=O)[O-])c1)NC1CCCCCC1	-3.2	85*	93*	-4	-17	53*	x	UPR CHOP confirm=36*;B2AR ag CP1=9.7*;FAP fluor counter=i
CCOC(=O)c1nc(S(C)(=O)=O)ncc1Cl	-5.1*	-7	x	-9	-24	21	92*	Dynein inh conf=i
S=C(Nc1ccc2nccnc2c1)N1CCOCC1	-1.4	2	4	2	2	-6	x
Nc1cccc2c1C(=O)N(C(=O)/C=C/c1ccc(F)cc1)C2=O	-4.7*	5	103*	1	1	87*	-111	Dynein inh conf=+
CCCCC(=O)Nc1sc2c(c1C(=O)OCC)CCC(C=O)=C2Cl	4.1	63*	117*	33*	0	-14	-2	UPR CHOP confirm=33*
COc1ccc(O)c(C(=O)CC(=O)c2ccc(F)cc2)c1	-0.41	3	103*	-4	-2	6	68
CN(C)c1ccc(/C=[N+](\[O-])C2N(c3ccccc3)C(=S)SC2(C)C)cc1 (stereo unspecified)	1	0	16	1	-5	6	x
O=C1CC(c2ccccc2)=Nc2ccccc2N1Cc1ccccc1	2.2	1	9	-1	-4	-16	x
COc1ccc(Cl)c(NC(=O)Cn2nnc(-c3ccccc3N)n2)c1	1.4	0	-11	-8	-9	-17	x	B2AR ag CP1=124;FAP fluor counter=i
CCCN(CCC)S(=O)(=O)c1ccc(Cl)c([N+](=O)[O-])c1	-3.5*	1	-14	-1	-3	44*	x	Dynein inh conf=u;B2AR ag CP1=107;FAP fluor counter=i
O=C(C[C@@H]1C/C=C/CCCC(=O)O[C@H](c2ccccc2)CNC1=O)N[C@H](CO)Cc1ccccc1	x	1	x	3	x	-4	x
COc1ccc2cc(C(=O)NCc3ccccc3CN3CCCC3)ccc2c1	x	-1	x	-2	x	9	x
CCN(Cc1ccncc1)C(=O)c1ccc(C)c(S(=O)(=O)N2CCCCC2)c1	x	0	x	0	x	3	x
COc1ccccc1-c1cc(C(F)(F)F)nc(S(=O)(=O)CCCC(=O)N2CCCCC2C)n1 (stereo unspecified)	-5.8*	279*	x	6	-4	35	x	Dynein inh conf=u;UPR CHOP confirm=192*;B2AR ag CP1=66;FAP fluor counter=i
O=C(Nc1ccccc1F)c1oc2ccccc2c1NC(=O)C1CC1	x	5	x	-2	-5	3	x
COc1ccc(-n2nc3c(N4CCC(C(=O)NC5CCCCC5)CC4)nnc(C)c3c2C)cc1	x	3	x	3	2	12	x
Cn1c(SCC(=O)Nc2ccc3[nH]c(=O)[nH]c3c2)nnc1-c1ccccc1	x	1	x	-3	7	-5	x
Cc1ccc(-c2csc3ncnc(Sc4nnc(CN5CCCCCC5=O)o4)c23)cc1	-3.8*	82*	x	-6	-15	42*	x	Dynein inh conf=+;UPR CHOP confirm=80*;B2AR ag CP1=87;FAP fluor counter=i
Cc1cc(S(=O)(=O)N2CCCC2)ccc1OCC(=O)Nc1ccc(C(N)=O)cc1	x	1	x	1	x	2	x	B2AR ag CP1=113;FAP fluor counter=i
O=[N+]([O-])/C=C/c1cn(Cc2ccc(Cl)cc2)c2ccccc12	-3.7*	7	100*	1	4	38	-25	Dynein inh conf=i
SMILES	Dynein transport	CHOP UPR activ	CHOP inhibitor	XBP1 UPR activ	pCIP destab	B2AR ag	CHOP confirm	others
CCSc1nc2ccccc2n1C(=O)/C=C\c1ccc(OC)c(OC)c1	-4.3*	2	110*	-2	-13	51*	111*	Dynein inh conf=+
COc1cc(/C=C(/C(=O)c2cccs2)c2nc3ccccc3[nH]2)cc(OC)c1O	-4.6*	126*	-90	8	-2	2	x	Dynein inh conf=+;UPR CHOP confirm=161*
COc1cc(/C=C2\NC(=S)N(C)C2=O)ccc1OCc1cccc(F)c1	x	-1	x	-6	3	0	x
Cc1cc(-n2c(C)cc(C(=O)CCl)c2C)no1	-7.3*	171*	-291	1	-11	65*	x	Dynein inh conf=+;UPR CHOP confirm=263*
Cc1cccc(CN2CCC(Oc3ccc(C(=O)N4CCCCC4)cc3)CC2)c1	x	2	x	-7	2	12	x	B2AR ag CP1=86;FAP fluor counter=i
Cc1ccc(NC(=O)c2c(O)c3ccccc3n(C)c2=O)nc1	-0.001	2	97*	23	3	-20	-10
N#CC1=C(N)Oc2n[nH]c(-c3cccs3)c2C1C1CCCCC1 (stereo unspecified)	-0.85	1	104*	0	8	10	37
Cc1nc([N+](=O)[O-])c(Br)n1Cc1ccc(Cl)c(Cl)c1	-4.2*	x	105*	x	-3	58*	3	Dynein inh conf=+;B2AR ag CP1=96;FAP fluor counter=i
Cc1ccc(-c2nc(NC(=O)c3nn(C)cc3[N+](=O)[O-])sc2C)cc1	-3.8*	100*	-22	8	-3	104*	x	Dynein inh conf=+;UPR CHOP confirm=59*;B2AR ag CP1=9.7*;FAP fluor counter=i
COCc1nc(-c2ccc(-c3ccc(OC)cc3)nc2OC)no1	-0.46	3	31	4	-14	-5	x
